The source made the active and inactive calls.
Tests used:
[1] = target: WD repeat-containing protein 5 (Homo sapiens, UniProt P61964); assay: Binding affinity to full-length N-terminal His-tagged WDR5 (unknown origin) expressed in Escherichia coli BL21 (DE3) cells assessed as dissociation constant by isothermal titration calorimetry
Outline: (§1)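 Inverse ITC was run with His-tagged VCB (pVHL54–213 co-expressed with EloB1–104 and EloC1–112) and E. coli BL21(DE3)-expressed WDR5, both purified by HisTrap and Superdex 200 gel filtration. Titrations were VCB into ligand, VCB into the ligand–WDR5 complex, and WDR5 into ligand. Three independent replicates were done, reported as mean ± SD, and the first injection was excluded from fitting.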

[2] = Binding affinity to His-tagged VCB/full-length N-terminal His-tagged WDR5 (unknown origin) expressed in Escherichia coli BL21 (DE3) cells assessed as dissociation constant by isothermal titration calorimetry; design: species or system Homo sapiens; outline: as §1
[3] = target: T1, von Hippel-Lindau disease tumor suppressor/WD repeat-containing protein 5 (Homo sapiens, UniProt P61964+P40337); assay: PROTAC activity at VHL/WDR5 in human MIA PaCa-2 cells assessed as degradation of WDR5 protein incubated for 18 hrs by Western blotting analysis; format: cell-based
Outline: (§2)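 Five PDAC lines (MIA PaCa-2 in DMEM; BxPC-3, HPAF-II, Panc10.05 and PANC-1 in RPMI 1640; all with 10% FBS) given DMSO or compound over a concentration range up to 50 μM for 18 h. Lysates immunoblotted for WDR5 against tubulin. For MIA PaCa-2, DC50 and Dmax were fitted from 4 independent experiments.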

[4] = target: T1, von Hippel-Lindau disease tumor suppressor/WD repeat-containing protein 5; assay: PROTAC activity at VHL/WDR5 in human BXPC-3 cells assessed as degradation of WDR5 protein incubated for 18 hrs by Western blotting analysis; format: cell-based; outline: as §2
[5] = target: T1, von Hippel-Lindau disease tumor suppressor/WD repeat-containing protein 5; assay: PROTAC activity at VHL/WDR5 in human HPAF-II cells assessed as degradation of WDR5 protein incubated for 18 hrs by Western blotting analysis; format: cell-based; outline: as §2
[6] = target: T1, von Hippel-Lindau disease tumor suppressor/WD repeat-containing protein 5; assay: PROTAC activity at VHL/WDR5 in human Panc1005 cells assessed as degradation of WDR5 protein incubated for 18 hrs by Western blotting analysis; format: cell-based; outline: as §2
[7] = target: T1, von Hippel-Lindau disease tumor suppressor/WD repeat-containing protein 5; assay: PROTAC activity at VHL/WDR5 in human PANC-1 cells assessed as degradation of WDR5 protein incubated for 18 hrs by Western blotting analysis; format: cell-based; outline: as §2
[8] = target: T1, von Hippel-Lindau disease tumor suppressor/WD repeat-containing protein 5; assay: PROTAC activity at VHL/WDR5 in human MIA PaCa-2 cells assessed as hook effect upto 50 uM incubated for 18 hrs by Western blotting analysis; format: cell-based; outline: as §2
[9] = target: T1, von Hippel-Lindau disease tumor suppressor/WD repeat-containing protein 5; assay: PROTAC activity at VHL/WDR5 in human BXPC-3 cells assessed as hook effect upto 50 uM incubated for 18 hrs by Western blotting analysis; format: cell-based; outline: as §2
[10] = target: T1, von Hippel-Lindau disease tumor suppressor/WD repeat-containing protein 5; assay: PROTAC activity at VHL/WDR5 in human HPAF-II cells assessed as hook effect upto 50 uM incubated for 18 hrs by Western blotting analysis; format: cell-based; outline: as §2
[11] = target: T1, von Hippel-Lindau disease tumor suppressor/WD repeat-containing protein 5; assay: PROTAC activity at VHL/WDR5 in human Panc1005 cells assessed as hook effect upto 50 uM incubated for 18 hrs by Western blotting analysis; format: cell-based; outline: as §2
[12] = target: T1, von Hippel-Lindau disease tumor suppressor/WD repeat-containing protein 5; assay: PROTAC activity at VHL/WDR5 in human PANC-1 cells assessed as hook effect upto 50 uM incubated for 18 hrs by Western blotting analysis; format: cell-based; outline: as §2
[13] = target: T1, von Hippel-Lindau disease tumor suppressor/WD repeat-containing protein 5; assay: PROTAC activity at VHL/WDR5 in human MIA PaCa-2 cells assessed as decrease in WDR5 protein by measuring degradation concentration incubated for 18 hrs by Western blotting analysis; format: cell-based
Outline: (§3)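 MIA PaCa-2 cells were grown in DMEM with 10% FBS and treated with a concentration series for 18 h. Total lysates were Western blotted for WDR5 against a tubulin loading control using fluorescent secondary antibodies. DC50 and Dmax were fitted from 4 independent experiments.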

[14] = target: T1, von Hippel-Lindau disease tumor suppressor/WD repeat-containing protein 5; assay: PROTAC activity at VHL/WDR5 in human MIA PaCa-2 cells assessed as maximal degradation of WDR5 protein incubated for 18 hrs by Western blotting analysis relative to control; format: cell-based; outline: as §3
[15] = target: T1, von Hippel-Lindau disease tumor suppressor/WD repeat-containing protein 5; assay: PROTAC activity at VHL/WDR5 in human MIA PaCa-2 cells assessed as degradation of WDR5 protein at 0.1 uM by Western blotting analysis; format: cell-based; conditions: TDE = time-dependent effect
Outline: (§4)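 Time course: MIA PaCa-2 cells given DMSO or 0.1 μM compound and harvested at the indicated times. Lysates immunoblotted for WDR5, with tubulin as loading control. Representative of at least two independent experiments.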

[16] = target: T1, von Hippel-Lindau disease tumor suppressor/WD repeat-containing protein 5; assay: PROTAC activity at VHL/WDR5 in human MIA PaCa-2 cells assessed as degradation of WDR5 protein at 0.1 uM incubated for 2 hrs by Western blotting analysis; format: cell-based; outline: as §4
[17] = target: T1, von Hippel-Lindau disease tumor suppressor/WD repeat-containing protein 5; assay: PROTAC activity at VHL/WDR5 in human MIA PaCa-2 cells assessed as maximal degradation of WDR5 protein at 0.1 uM incubated for 24 hrs by Western blotting analysis; format: cell-based; outline: as §4
[18] = target: T1, von Hippel-Lindau disease tumor suppressor/WD repeat-containing protein 5; assay: PROTAC activity at VHL/WDR5 in human MIA PaCa-2 cells assessed as degradation of WDR5 protein at 0.5 uM incubated for 4 hrs in presence of carfilzomib by Western blotting analysis; format: cell-based
Outline: (§5)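 Rescue: MIA PaCa-2 cells pretreated for 2 h with 0.4 μM carfilzomib or with OICR-9429 at several concentrations, then given DMSO or 0.5 μM compound for a further 4 h. WDR5 immunoblotted against tubulin. Representative of at least two experiments.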

[19] = target: T1, von Hippel-Lindau disease tumor suppressor/WD repeat-containing protein 5; assay: PROTAC activity at VHL/WDR5 in human MIA PaCa-2 cells assessed as degradation of WDR5 protein at 0.5 uM incubated for 4 hrs in presence of OICR-9429 by Western blotting analysis; format: cell-based; outline: as §5
[20] = target: T1, von Hippel-Lindau disease tumor suppressor/WD repeat-containing protein 5; assay: PROTAC activity at VHL/WDR5 in human MIA PaCa-2 cells assessed as degradation of WDR5 protein at 1.5 uM incubated for 2 hrs by Western blotting analysis; format: cell-based
Outline: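 MIA PaCa-2 cells given DMSO or 1.5 μM compound for 2 h. Lysates prepared for proteomics were checked by WDR5 immunoblot.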

[21] = target: T1, von Hippel-Lindau disease tumor suppressor/WD repeat-containing protein 5; assay: PROTAC activity at VHL/WDR5 in human MIA PaCa-2 cells assessed as degradation of WDR5 protein at 1.5 uM incubated for 2 hrs by TMT-labeled mass spectrometry based quantitative proteomics assay; format: cell-based
Outline: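 TMT proteomics: MIA PaCa-2 cells given DMSO or 1.5 μM compound (2 h in the figure legend, 2.5 h in the methods). Cells lysed in 8 M urea pH 8.0, reduced with DTT, alkylated with iodoacetamide, then digested with LysC/trypsin overnight at 37 °C. Peptides TMT10plex-labelled and analyzed by MS. Cutoffs P < 0.01 and log2 fold change > 0.5, three biological replicates.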

[22] = test system: MIA PaCa-2; assay: Growth inhibition of human MIA PaCa-2 cells incubated for 6 days by MTS assay; format: functional; conditions: MIA PaCa-2, 144 h, time 6 day
Outline: (§6)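 MTS read-out. PDAC cells seeded at 500 or 1000 per well and exposed to a compound concentration series for 6 days, with medium plus fresh compound replaced every 2 days. MTS incubated 0.5–2 h, absorbance read at 490 nm. Growth normalized to DMSO. Three independent experiments, mean ± SEM; GI50 by nonlinear regression.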

[23] = test system: BXPC-3; assay: Growth inhibition of human BXPC-3 cells incubated for 6 days by MTS assay; format: functional; conditions: BXPC-3, 144 h, time 6 day; outline: as §6
[24] = test system: HPAF-II; assay: Growth inhibition of human HPAF-II cells incubated for 6 days by MTS assay; format: functional; conditions: 144 h, time 6 day; outline: as §6
[25] = test system: Panc1005; assay: Growth inhibition of human Panc1005 cells incubated for 6 days by MTS assay; format: functional; conditions: Panc1005, 144 h, time 6 day; outline: as §6
[26] = test system: PANC-1; assay: Growth inhibition of human PANC-1 cells incubated for 6 days by MTS assay; format: functional; conditions: PANC-1, 144 h, time 6 day; outline: as §6
[27] = Cmax in Swiss albino mouse at 75 mg/kg,ip administration measured for 0.5 hrs by LC-MS/MS analysis; format: ADME, organism-based; design: time 0.5 hrs, dose 75 mg/kg, route ip; conditions: in vivo
Outline: (§7)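 Six male Swiss albino mice were each given one intraperitoneal dose of a solution formulation at 75 mg/kg. […] Plasma was quantified by LC–MS/MS (LLOQ 5.03 ng/mL), values are means of three mice per time point, and PK was derived by nonlinear regression.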

[28] = AUC (0 to last) in Swiss albino mouse at 75 mg/kg,ip administration measured for 0.5 to 12 hrs by LC-MS/MS analysis; format: ADME, organism-based; design: time upper 12 hrs, dose 75 mg/kg, time lower 0.5 hrs, route ip; conditions: in vivo; outline: as §7
[29] = Drug distribution in Swiss albino mouse plasma at 75 mg/kg,ip administration measured for 4 hrs by LC-MS/MS analysis; format: ADME, organism-based; outline: as §7
[30] = Drug distribution in Swiss albino mouse plasma at 75 mg/kg,ip administration measured for 12 hrs by LC-MS/MS analysis; format: ADME, organism-based; outline: as §7
[31] = Toxicity in Swiss albino mouse assessed as clinical signs of toxicity at 75 mg/kg,ip observed after 0.5 to 12 hrs; format: organism-based; conditions: in vivo, time 0.5-12 hrs
Outline: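 Six male Swiss albino mice were given one intraperitoneal dose of a solution formulation at 75 mg/kg and observed for clinical signs during the 12 h PK sampling period (0.5–12 h).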

**Q.** For Cc1ncsc1-c1ccc(CNC(=O)[C@@H]2C[C@@H](O)CN2C(=O)[C@@H](NC(=O)CNC(=O)c2ccc(F)c(-c3ccc(N4C[C@@H](C)N(C)[C@@H](C)C4)c(NC(=O)c4c[nH]c(=O)cc4C(F)(F)F)c3)c2)C(C)(C)C)cc1, which Kd [1] is on record?
**A.** Its Kd is 0.122 µM.

**Q.** And the Kd [2]?
**A.** The Kd was 0.232 µM.

**Q.** What about the Activity [3] of the same molecule?
**A.** Its Activity is “Dose-Dependent Effect”.

**Q.** And the Activity [4]?
**A.** The Activity was “Dose-Dependent Effect”.

**Q.** And the Activity [5]?
**A.** Its Activity is “Dose-Dependent Effect”.

**Q.** And the Activity [6]?
**A.** Its Activity is “Dose-Dependent Effect”.

**Q.** And the Activity [7]?
**A.** The Activity was “Dose-Dependent Effect”.

**Q.** And the Activity [8]?
**A.** Its Activity is “inactive”.

**Q.** What about the Activity [9] of the same molecule?
**A.** Its Activity is “inactive”.

**Q.** And the Activity [10]?
**A.** The Activity was “inactive”.

**Q.** What about the Activity [11] of the same molecule?
**A.** The Activity was “inactive”.

**Q.** What about the Activity [12] of the same molecule?
**A.** Its Activity is “inactive”.

**Q.** And the DC50 [13]?
**A.** Its DC50 is 0.092 µM.

**Q.** What about the Emax [14] of the same molecule?
**A.** The Emax was 73%.

**Q.** And the Activity [15]?
**A.** The Activity was “Tde”.

**Q.** And the Activity [16]?
**A.** The Activity was “Active”.

**Q.** What about the Activity [17] of the same molecule?
**A.** The Activity was “Active”.

**Q.** What about the Activity [18] of the same molecule?
**A.** The Activity was “inactive”.

**Q.** And the Activity [19]?
**A.** The Activity was “Active”.

**Q.** And the Activity [20]?
**A.** The Activity was “Active”.

**Q.** And the Activity [21]?
**A.** The Activity was “Active”.

**Q.** What about the GI50 [22] of the same molecule?
**A.** The GI50 was 5.7 µM.

**Q.** What about the GI50 [23] of the same molecule?
**A.** Its GI50 is 4 µM.

**Q.** What about the GI50 [24] of the same molecule?
**A.** The GI50 was 9.2 µM.

**Q.** And the GI50 [25]?
**A.** Its GI50 is 14.3 µM.

**Q.** And the GI50 [26]?
**A.** Its GI50 is 32.7 µM.

**Q.** What about the Cmax [27] of the same molecule?
**A.** The Cmax was 5000 nM.

**Q.** And the AUC(0-t) [28]?
**A.** Its AUC(0-t) is 7300 ng·h/mL.

**Q.** What about the concentration at 4 h [29] of the same molecule?
**A.** Its concentration at 4 h is 1000 nM.

**Q.** What about the concentration at 12 h [30] of the same molecule?
**A.** Its concentration at 12 h is over 100 nM.

**Q.** And the Activity [31]?
**A.** The Activity was “Non-Toxic”.

From ChEMBL document CHEMBL5375970, “Discovery of Potent and Selective WDR5 Proteolysis Targeting Chimeras as Potential Therapeutics for Pancreatic Cancer” (J Med Chem, 2023)
